Assay results gathered from unrelated publications.
Each line is one published result; the experiments were not run side by side.
Target: Serine/threonine-protein kinase RIO3 (RIOK3, Homo sapiens, UniProt O14730)
Residues used in one study (O14730 1-519): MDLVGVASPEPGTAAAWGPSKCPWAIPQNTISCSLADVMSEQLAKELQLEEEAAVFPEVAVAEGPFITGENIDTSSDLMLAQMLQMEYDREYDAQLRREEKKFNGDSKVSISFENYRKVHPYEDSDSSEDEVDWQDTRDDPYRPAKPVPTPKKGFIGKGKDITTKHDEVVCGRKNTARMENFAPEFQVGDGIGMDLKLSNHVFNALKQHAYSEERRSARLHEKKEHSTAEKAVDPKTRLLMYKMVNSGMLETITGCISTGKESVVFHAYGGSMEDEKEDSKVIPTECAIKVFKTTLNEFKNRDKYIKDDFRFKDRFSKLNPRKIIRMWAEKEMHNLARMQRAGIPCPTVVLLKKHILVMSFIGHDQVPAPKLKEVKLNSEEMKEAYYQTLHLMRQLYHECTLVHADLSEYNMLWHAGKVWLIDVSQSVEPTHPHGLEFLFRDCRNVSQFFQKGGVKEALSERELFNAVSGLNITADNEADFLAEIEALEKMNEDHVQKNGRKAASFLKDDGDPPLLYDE

SMILES | assay | conditions | remaining binding [%]
N[C@H]1CCN(c2nccc(-c3cnn4ncccc34)n2)C1 | binding | 1 µM | 81
CNC(=O)[C@@H]1CC[C@@H](n2c(-c3ccc4cnccc4c3)nc3ccc(C(=O)NCc4cccc(C(N)=O)c4)cc32)C1 | binding, competition with immobilised ligand | 1 µM | 88
Cc1cnc(Nc2ccc(C(=O)N3CCC(N4CCCC4)CC3)cc2)nc1-c1cc2ccccc2s1 | binding, competition with immobilised ligand | 1 µM | 0.3
CC(=O)N1CCC(c2ccc(C(=O)NC(=N)N)cc2C(F)(F)F)CC1 | cell-free assay, competition with immobilised ligand | 1 µM | 100
c1cncc(-c2cccc(Nc3nccc(NC4CCCCC4)n3)c2)c1 | binding, competition with immobilised ligand | 10 µM | 80
COc1ncc2cc3ccccc3nc2c1C#N | cell-free assay, competition with immobilised ligand | 5 µM | 97
O=C(c1ccc(Nc2ncc(Cl)c(-c3ccc(Cl)s3)n2)cc1)N1CCC(N2CCCC2)CC1 | binding, competition with immobilised ligand | 1 µM | 0
O=C(NCC1CCOCC1)c1n[nH]cc1NC(=O)c1c(F)cccc1F | binding, competition with immobilised ligand | 1 µM | 84
CN(C)c1nccc(-c2cnn3ncccc23)n1 | binding | 1 µM | 100
O=C(c1ccc(Nc2ncc(Cl)c(-c3cc4ccccc4s3)n2)cc1)N1CCC(N2CCCC2)CC1 | binding, competition with immobilised ligand | 1 µM | 0
CC1CCCN1c1nccc(-c2cnn3ncccc23)n1 (stereo not shown) | binding | 1 µM | 100
CC(C)(O)c1cncc(-c2nc3ccc(F)cc3n2C2CC2)c1 | cell-free assay, competition with immobilised ligand | 1 µM | 100
Nc1ncc2c(n1)-c1c([nH]c3ccc(C#CC4CC4)cc13)CCCC2 | binding, competition with immobilised ligand | 1 µM | 75
COc1cc(-c2cn(C3CCc4ccccc4N(CC(F)(F)F)C3=O)nn2)ccc1-n1ccc(C)n1 (stereo not shown) | cell-free assay, competition with immobilised ligand | 1 µM | 100
C[C@@H]1CCN(c2nccc(-c3cnn4ncccc34)n2)C1 | binding | 1 µM | 100
CCN1CCN(Cc2ccc(C(=O)Nc3ccc(C)c(Oc4ccc5c(c4)CC(=O)N5)c3)cc2C(F)(F)F)CC1 | binding, competition with immobilised ligand | 1 µM | 100
CCCOc1ccc([C@H]2[C@H](C(=O)O)[C@@H](c3ccc4c(c3)OCO4)CN2CC(=O)Nc2c(CC)cccc2CC)cc1 | cell-free assay, competition with immobilised ligand | 1 µM | 100
c1cnn2ncc(-c3ccnc(N4CCC45COC5)n3)c2c1 | binding | 1 µM | 93
CO[C@@H](C)c1c(Nc2ccc([C@@H](N(C)C(=O)C3CCS(=O)(=O)CC3)C(F)(F)F)cc2)cnc2cc(Cl)nn12 | cell-free assay, competition with immobilised ligand | 1 µM | 90
COc1cnc(Nc2cccc(S(N)(=O)=O)c2)nc1N1CCN(c2ccccc2)C(=O)C1 | binding, competition with immobilised ligand | 1 µM | 57
Cc1cc(NC(=O)c2cccc(S(F)(F)(F)(F)F)c2)cc(-n2ccn3nc(-c4cccnc4)cc23)c1 | cell-free assay, competition with immobilised ligand | 1 µM | 85.9
CN(C)c1ncc(F)c(-c2cnn3ncccc23)n1 | binding | 1 µM | 100
